Two compounds from ChEMBL document CHEMBL1121701, “Inhibition of liver alanine aminotransferase activity by some benzophenanthridine alkaloids” (J Med Chem, 1981) can be followed below.

Series [1] in a line: The stability constant of adduct formation for glutathione at pH 6.25. The class given is ADME. The gist of the method:
(§1)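 Thiol–alkaloid adduct stability constants measured by UV-vis spectrophotometry at 20 °C in 10-mm cells. Aqueous solutions held 4×10^-6 M alkaloid, 4×10^-6 to 1.6×10^-2 M thiol and 4×10^-3 M hexadecyltrimethylammonium bromide. Phosphate buffers of ionic strength 0.05 at the stated pH.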

Series [2] can be described thus: The stability constant of adduct formation for cysteine at pH 5.68. Format: ADME. The gist of the method: as §1
Series [3] deals with T1, Alanine aminotransferase 1 (Rattus norvegicus) (UniProt P25409).
T1 sequence (whole entry): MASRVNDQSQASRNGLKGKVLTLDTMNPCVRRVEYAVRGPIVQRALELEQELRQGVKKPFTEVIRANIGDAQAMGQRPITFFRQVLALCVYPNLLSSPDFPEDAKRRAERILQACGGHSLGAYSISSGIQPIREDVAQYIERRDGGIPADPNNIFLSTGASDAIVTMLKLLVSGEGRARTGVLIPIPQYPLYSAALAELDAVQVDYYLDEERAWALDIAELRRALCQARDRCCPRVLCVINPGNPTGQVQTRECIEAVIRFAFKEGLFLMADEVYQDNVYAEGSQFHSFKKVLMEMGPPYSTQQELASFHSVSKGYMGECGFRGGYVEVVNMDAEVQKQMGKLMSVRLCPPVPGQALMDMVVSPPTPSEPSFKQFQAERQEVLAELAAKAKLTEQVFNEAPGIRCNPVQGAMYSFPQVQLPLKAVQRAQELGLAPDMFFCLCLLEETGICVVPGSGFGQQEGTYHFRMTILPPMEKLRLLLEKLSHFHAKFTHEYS
The series is described as follows: Effect of thioethanol on alanine aminotransferase inhibition by the compound at 10E-5. Particulars: for inhibition: concentration not given here. The gist of the method: (§2)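 ALT alkaloid-inhibition assay at 30 °C (L-alanine/2-oxoglutarate substrate, pH 7.4 phosphate, 2,4-dinitrophenylhydrazine read-out at 505 nm). Substrate solution contained 10^-2 M of the thiol. Percent inhibition compared against thiol-free substrate.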

The target of series [4] is T1, Alanine aminotransferase 1 (Rattus norvegicus). The series is described as follows: Effect of glutathione on alanine aminotransferase inhibition by the compound at 10E-5. Particulars: for inhibition: concentration not given here. An outline of the steps:
as §2

Series [5] can be described thus: The stability constant of adduct formation for thioethanol at pH 6.25. Format: ADME. An outline of the steps:
as §1

Series [6] has as its target T1, Alanine aminotransferase 1 (Rattus norvegicus). In words: Inhibitory activity against alanine aminotransferase was measured. An outline of the steps: (§3)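 Partially purified rat liver ALT (ammonium sulfate fraction from prednisolone-treated male Wistar rats, lyophilized, diluted in 0.1 M pH 7.4 potassium phosphate). Enzyme preincubated with alkaloid at pH 7.4, room temperature, 30 min. Then added to substrate (8.33×10^-2 M L-alanine, 1.67×10^-3 M 2-oxoglutarate, pH 7.4) at 30 °C. Product read by 2,4-dinitrophenylhydrazine, alkaline NaOH, A505.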

For series [7] the target is unchanged. The series is described as follows: Concentration for complete inactivation of alanine aminotransferase. An outline of the steps: as §3
Series [8] is described as follows: The stability constant of adduct formation for glutathione at pH 5.68. Format: ADME. The gist of the method:
as §1

Series [9] can be described thus: The stability constant of adduct formation for cysteine at pH 6.25. Format: ADME. The gist of the method:
as §1

Series [10] has as its target T1, Alanine aminotransferase 1 (Rattus norvegicus). In words: Effect of cysteine on alanine aminotransferase inhibition by the compound at 10E-5. To be noted: for inhibition: concentration not given here. An outline of the steps:
as §2

Series [11] can be described thus: The stability constant of adduct formation for thioethanol at pH 5.68. Format: ADME. An outline of the steps:
as §1

Series [12] in a line: The stability constant of adduct formation for thioethanol at pH 5.69. The class given is ADME. An outline of the steps:
(§4)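 Spectrophotometric measurement at 20 °C in 10-mm cells, with pH checked by meter. Aqueous solutions held 4×10^-6 M alkaloid, 4×10^-6 to 1.6×10^-2 M thiol, and 4×10^-3 M hexadecyltrimethylammonium bromide, in phosphate buffers of ionic strength 0.05. The stability constant (K) of the thiol–iminium adduct was taken at the stated pH.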

The nature of series [13]: The stability constant of adduct formation for thioethanol at pH 5.28. The class given is ADME. The gist of the method: as §4
The nature of series [14]: The stability constant of adduct formation for cysteine at pH 5.28. Format: ADME. An outline of the steps:
as §4

Series [15] is described as follows: The stability constant of adduct formation for glutathione at pH 5.69. Format: ADME. An outline of the steps:
as §4

Series [16] can be described thus: The stability constant of adduct formation for glutathione at pH 5.28. The class given is ADME. An outline of the steps: as §4
A short description of series [17]: The stability constant of adduct formation for cysteine at pH 5.69. The class given is ADME. An outline of the steps:
as §4

In the case of `COc1ccc2c(c[n+](C)c3c4cc5c(cc4ccc23)OCO5)c1OC.[Cl-]` [CHELERYTHRINE CHLORIDE], the “Log K” value in series [1] is on record as 4.39; in series [2], 2.74; in series [5] it was 4.05; in series [8], 4.39; in [9], 3.09; in series [11] it was 3.46. The Protection in series [3] stood at 55%; in [4], 70%; in series [10] it was 5%. Moreover, the inhibition stood at 23% in [3], 13% in series [4] and 40% in series [10]. Further, the ID50 in series [6] was 4 µM. In [7], the Concentration was determined as 30 µM.

For `C[n+]1cc2c3c(ccc2c2ccc4cc5c(cc4c21)OCO5)OCO3` [SANGUINARIUM], the “Log K” value is 4.01 in [12]; 3.77 in series [13]; 2.97 in [14]; 4.79 in series [15]; 4.64 in series [16]; 3.33 in series [17]. The Protection in series [3] is 75%; in [4], 81%; in [10], 5%. Further, the inhibition in series [3] was 20%; in [4], 15%; in [10], 74%. In series [6], this compound yielded an ID50 of 3.4 µM. In addition, the Concentration in [7] was 50 µM.

A word on the inhibition: it is the drop in the measured response relative to a control, in per cent.
